Screens: PubChem BioAssay, several laboratories
T cruzi inh: T. cruzi replication inhibition. inhibition, % (test concentration not listed). T. cruzi beta-gal in NIH3T3, luminescence, 90 h. 300,000 compounds, 1.4% hits. AID 1885;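 active = mean inhibition across valid replicates above about 55%, limit read from the data; inconclusive = mean below that limit but half or more replicates reach it; inactive = mean below it, under half of replicates reach it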;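 note: signal also drops with host cell toxicity which is not excluded here; higher percent means less beta-gal luminescence so fewer parasites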
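Material: NIH/3T3 host cells with β-galactosidase reporter T. cruzi; Input: 5,000 host fibroblasts per well; Medium: DMEM, 2% fetal bovine serum; Compound: 50 nL DMSO compound solution per well; Schedule: 3 h host attachment, then at least 90 h co-culture; Detection: luminescent β-galactosidase signal after 60 min lysis.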
CSC inhib: blocks cancer stem cells; cancer stem cell-like cells viability, luminescence; inhibition, % at 7.5 µM; 300,000 compounds, 1.1% hits; AID 2717; in the data active = inhibition above about 75%; inconclusive = no clear call, values can overlap the other calls; tested in HMLE shEcad cells
Mdm2-MdmX inh: disrupts the human Mdm2-MdmX interaction; O15151+Q00987; inhibition, % at 8 µM; AID 485346; 330,000 compounds, 3% hits; SaOS-2 split-luciferase Mdm2/MdmX complementation, luminescence;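 active = inhibition of at least 50% at 8 µM in the primary screen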
Calb FLC: C. albicans growth modulation with fluconazole. 300,000 compounds, 0.57% hits. C. albicans CaCi-2 + fluconazole, Alamar Blue growth, 48 h. AID 1979. growth inhibition, % (no concentration beside the values);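 active = growth inhibition above about 58% in most replicates, limit read from the data, passing the limit was not always enough; inconclusive = exactly half the replicates above a set limit; inactive = most replicates below a set limit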;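 note: all wells also contain fluconazole at 8 µg/ml as a sub-toxic cotreatment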
SKKanGAS inh: SKKanGAS growth inhibition; 300,000 compounds, 1.3% hits; inhibition, % at 7.5 µM; S. pyogenes SKKanGAS, kanamycin growth, BacTiter-Glo, 6 h;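 active = mean replicate score, as percent of positive control median, at least 50; inconclusive = mean below 50 but one replicate at or above 50; inactive = mean and every replicate below 50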;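 note: strain carries kanamycin resistance gene driven by streptokinase promoter and grows in 40 µg/ml kanamycin; loss of luminescence reflects streptokinase promoter inhibition or plain growth inhibition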
Beta cell apopt: blocks beta cell apoptosis | INS-1E cytokine-induced death, ATP luminescence, 48 h; percent of positive-control rescue, neutral wells zero | protection from apoptosis, % (concentration not given with the values) | 300,000 compounds, 0.8% hits | AID 435005;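 active = Every replicate reaches about 75%, or at least half do and their mean reaches it too, limit read from the data; inconclusive = At least half of replicates reach the limit but their mean does not; inactive = Under half of replicates reach the limit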;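 note: higher means more ATP so stronger rescue from cytokine killing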
Large screens that a line does not name were inactive. Compounds with a hit are over-represented: about 5.7% of the library has one in this group of screens.

CN1CCN(c2ccc(S(=O)(=O)N3CCCCC3)cc2NC(=O)CCc2ccccc2)CC1	none (no result: T cruzi inh, CSC inhib, Calb FLC, SKKanGAS inh)
COc1cc(OC)c2ccc(=O)oc2c1C(CCN1CCCC1)c1ccc2c(c1)OCO2 (configuration not stated)	none
CC(C)(C)NC(=O)CSc1nc2ccc(Nc3nc(N4CCOCC4)nc(N4CCOCC4)n3)cc2s1	T cruzi inh 57.9
COc1ccc2oc(C(=O)OCC(=O)NC3(C#N)CCCC3)c(C)c2c1	SKKanGAS inh 53.2 (no result: CSC inhib)
O=C(Nc1nnc(-c2ccccc2)o1)c1cc(Cl)sc1Cl	SKKanGAS inh 89
COc1ccc(OCCn2c(=N)n(CCO)c3ccccc32)cc1	none
COc1cc(CNC2CCCC2)cc(Cl)c1OCc1ccccc1F	T cruzi inh 58
Cc1ccc(C(=O)CSC2=C(C#N)C(c3ccco3)C3=C(CC(C)(C)CC3=O)N2)cc1 (configuration not stated)	CSC inhib 97.2
O=C(O)CN1C(=O)/C(=C\c2cc(Br)ccc2OCc2ccc(Cl)cc2Cl)SC1=S	CSC inhib 108, SKKanGAS inh 105
Cc1c(C(=O)Nc2cccc([N+](=O)[O-])c2)sc2ncn(CC(=O)N3CCOCC3)c(=O)c12	none
COc1ccc([N+](=O)[O-])cc1NC(=O)CCN1CCOCC1	none
O=c1cc(N2CCCCC2)c(-c2ccccc2)nn1Cc1ccccc1Cl	none
CCC(C)(C)n1nnnc1C(c1cccnc1)N1CCCC(C)C1 (configuration not stated)	none
O=C(Nc1nnc(-c2cccs2)o1)c1ccc(S(=O)(=O)N2CCOCC2)cc1	none
Cc1ccc(N2C(=O)c3cccc4c(Oc5ccccc5[N+](=O)[O-])ccc(c34)C2=O)c(C)c1	none
CC[C@H]1OC(=O)[C@H](C)[C@@H](O[C@H]2C[C@@](C)(OC)[C@@H](O)[C@H](C)O2)[C@H](C)[C@@H](O[C@@H]2O[C@H](C)C[C@H](N(C)C)[C@H]2O)[C@](C)(OC)C[C@@H](C)C(=O)[C@H](C)[C@@H](O)[C@]1(C)O	SKKanGAS inh 104
O=C(CCc1ccccc1)NNC(=S)NC(=O)c1ccccc1	Calb FLC 110, SKKanGAS inh 64
Cc1ccc(C(=O)Nc2cccc(S(=O)(=O)N3CCCC3)c2)o1	none (no result: T cruzi inh, Calb FLC, SKKanGAS inh)
CN1CCN(CCOc2ccc(-c3ccccc3)cc2)CC1	none
Cc1cc(C)nc(N2N=C(C(F)(F)F)CC2=O)n1	none
N#CC1=C(N)Oc2c(ccc3cccnc23)C1c1cccnc1 (configuration not stated)	Calb FLC 104, Beta cell apopt 99
CCOC(=O)C1CCN(c2cc3c(cc2NC(=O)c2ccccc2)n(C)c(=O)n3C)CC1	none
CCCCCCCCCC[n+]1cccc2c3ccccc3ccc21	T cruzi inh 70.2, Calb FLC 100.8, SKKanGAS inh inconclusive (no result: CSC inhib, Mdm2-MdmX inh, Beta cell apopt)
Cc1cc(N2CCCCC2)n2ncc(-c3ccc(Cl)cc3)c2n1	CSC inhib 84.3
COC1=CC(=O)C(O)=C(CCCCCCC/C=C/CCCCCCCC2=C(O)C(=O)C=C(OC)C2=O)C1=O	Calb FLC 81.3
O=C(/C=C/c1ccc(F)cc1)NC(=S)NNC(=O)c1cnccn1	T cruzi inh inconclusive, SKKanGAS inh 109, Beta cell apopt 70
COc1ccccc1-c1cc(C(F)(F)F)nc(NCc2cccs2)n1	none
CCOC(=O)c1c(NC(=O)Cn2cnc([N+](=O)[O-])n2)sc2c1CCC(C)C2 (configuration not stated)	T cruzi inh 57 (no result: Beta cell apopt)
Cc1noc2ncnc(Sc3ccc(Cl)cc3)c12	Calb FLC 86
C/C(=N\NC(=O)C(=O)Nc1cccc(Cl)c1)c1ccncc1	Beta cell apopt 81
Cc1ccc(C(=O)N2CCCC(c3ccc(Cl)cc3)=N2)cc1	none
COCc1c(C(C)C)nc(C(C)C)c(/C=C/[C@@H](O)C[C@@H](O)CC(=O)O)c1-c1ccc(F)cc1	T cruzi inh 64.8, CSC inhib 105.8, Calb FLC 112.3 (no result: Mdm2-MdmX inh)
CCOC(=O)c1ccc(N2N=C(C)/C(=C/C=C/c3ccco3)C2=O)cc1	none
CCOC(=O)c1[nH]cnc1C(=O)NC1CCN(C(=O)OC(C)(C)C)CC1	none (no result: T cruzi inh, Calb FLC, SKKanGAS inh)
CC(C)(C)c1ccc(OCc2ccc(C(=O)N/N=C/c3ccc(O)c(O)c3)cc2)cc1	CSC inhib 88.9, Calb FLC 63.1, SKKanGAS inh 61.6, Beta cell apopt 94.7
CCCCNc1c(-c2ccc(-c3cccc(Cl)c3)cc2)nc2ccccn12	CSC inhib 97, Beta cell apopt 110
Cc1ccc(C)c(Cn2c(O)c(N=NC(=S)Nc3ccccc3F)c3ccccc32)c1	T cruzi inh 67.0
Cc1ccc2sc(N(CCCN(C)C)C(=O)CN3C(=O)c4ccccc4C3=O)nc2c1C	T cruzi inh 58
O=c1cc(-c2ccccc2Cl)oc2cccc(O)c12	none
N=C1/C(=C\c2ccc(OC(=O)c3ccccc3Cl)cc2)C(=O)N=C2SC(N3CCOCC3)=NN12	SKKanGAS inh 53
O=C1C=C(c2ccc3c(c2)OCO3)C[C@@H](c2ccc(Cl)cc2)C1	none (no result: T cruzi inh, Calb FLC, SKKanGAS inh)
Cc1nnn(-c2nonc2N)c1C(=O)N/N=C/c1cccc2ccccc12	none
Cc1c(C(=O)Nc2ccc3c(c2)OCCO3)sc2nc(-c3ccccc3)cn12	SKKanGAS inh 69.8
COc1cc(-c2noc(C)c2C(=O)NCCc2c[nH]c3ccccc23)cc(OC)c1OC	none
CCc1ccc2[nH]c(=O)c(C3C(C#N)=C(N)Oc4c3ccc3cccnc43)cc2c1 (configuration not stated)	T cruzi inh 59, CSC inhib 97, Calb FLC 110, SKKanGAS inh 58, Beta cell apopt 94
O=C(CSc1nnc2c3ccccc3c3ccccc3c2n1)Nc1ccccc1	none (no result: CSC inhib)
CSCC(C)N1CCC(N2CCC(C(=O)NCc3ccccn3)CC2)CC1 (configuration not stated)	none
C[C@@]12C(=O)NCC(=O)N1[C@@H]1c3cc(Br)ccc3OC[C@@H]1[C@@H]2c1ccccc1	none (no result: T cruzi inh, Calb FLC, SKKanGAS inh)
O=C(NC(=S)N1CCN(c2ccc(Cl)cc2[N+](=O)[O-])CC1)c1cccs1	SKKanGAS inh 71 (no result: Mdm2-MdmX inh)
COc1cc2c(c(OC)c1OC)C(c1ccc(C)cc1)CC(=O)O2 (configuration not stated)	none (no result: T cruzi inh, CSC inhib, Calb FLC, SKKanGAS inh, Beta cell apopt)
O=C(C1CCCN(S(=O)(=O)c2ccc(F)cc2)C1)N1CCCCC1 (configuration not stated)	none
CCN1CCN(c2ccc(S(=O)(=O)N3CCCCC3)cc2NC(=O)COc2ccc(F)cc2Cl)CC1	T cruzi inh 64
C1=C(CCNc2ncnc3c2[nH]c2ccccc23)CCCC1	CSC inhib 77.3, Beta cell apopt 129.9 (no result: T cruzi inh, Mdm2-MdmX inh, Calb FLC, SKKanGAS inh)
N#CC1=C2SC=C(c3ccc(Br)cc3)N2CCCC1=O	CSC inhib 86
Cc1ccccc1C(=O)c1cccn1CC(=O)NCCCN1CCCCC1	none (no result: CSC inhib)
Clc1ccccc1CN(Cc1ccccc1)c1ncnc2nc[nH]c12	SKKanGAS inh 51
N#Cc1ccc(-c2ccccc2)nc1SCC(=O)c1cc2ccccc2oc1=O	SKKanGAS inh 108.8
O=C(CSc1nnc(NC(=O)c2ccccc2[N+](=O)[O-])s1)NC1CCCC1	SKKanGAS inh 51
CCn1nnc(NC(=O)c2cccc(-c3cc4ccccc4oc3=O)c2)n1	none
O=C1/C(=C\c2cc(Cl)c(O)c(Cl)c2)SC(=S)N1Cc1ccccc1	CSC inhib 104, SKKanGAS inh 90 (no result: Mdm2-MdmX inh)
O=c1[nH]cccc1-c1nc2ccccc2n1Cc1cccc(F)c1	none
COc1ccc(-c2ccc(SC)nn2)cc1	CSC inhib 80
